Experiment [1] concerns the target T1, Interstitial collagenase (Homo sapiens, UniProt P03956).
T1 sequence (P03956 whole entry): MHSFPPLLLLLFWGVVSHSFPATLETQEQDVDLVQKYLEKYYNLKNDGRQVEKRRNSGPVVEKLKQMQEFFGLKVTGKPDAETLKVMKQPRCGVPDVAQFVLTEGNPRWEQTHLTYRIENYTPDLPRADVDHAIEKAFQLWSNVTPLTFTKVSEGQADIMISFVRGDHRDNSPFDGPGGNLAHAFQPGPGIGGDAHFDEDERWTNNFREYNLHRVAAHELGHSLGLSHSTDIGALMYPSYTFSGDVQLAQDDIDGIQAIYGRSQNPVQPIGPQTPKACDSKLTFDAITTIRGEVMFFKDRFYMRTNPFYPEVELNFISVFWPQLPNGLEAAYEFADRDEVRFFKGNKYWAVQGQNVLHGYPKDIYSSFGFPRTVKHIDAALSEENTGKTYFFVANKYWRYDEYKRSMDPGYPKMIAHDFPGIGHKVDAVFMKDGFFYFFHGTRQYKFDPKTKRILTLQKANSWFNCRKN
Kind of experiment: Inhibition of matrix metalloprotease-1.

The species entered for experiment [2] is Homo sapiens. Kind of experiment: Inhibition of TNF-alpha release in LPS-stimulated human whole blood assay(WBA). In kind it is functional, organism-based. The method, boiled down: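 Human whole blood stimulated with LPS; inhibition of TNF-alpha release measured in blood from three separate donors.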
Experiment [3] concerns the target Matrix metalloproteinase-9 (Homo sapiens, UniProt P14780). Nature of the experiment: Inhibition of human matrix metalloprotease-9.
In experiment [4] the target is 72 kDa type IV collagenase (Homo sapiens, UniProt P08253).
Sequence of 72 kDa type IV collagenase (P08253 whole entry): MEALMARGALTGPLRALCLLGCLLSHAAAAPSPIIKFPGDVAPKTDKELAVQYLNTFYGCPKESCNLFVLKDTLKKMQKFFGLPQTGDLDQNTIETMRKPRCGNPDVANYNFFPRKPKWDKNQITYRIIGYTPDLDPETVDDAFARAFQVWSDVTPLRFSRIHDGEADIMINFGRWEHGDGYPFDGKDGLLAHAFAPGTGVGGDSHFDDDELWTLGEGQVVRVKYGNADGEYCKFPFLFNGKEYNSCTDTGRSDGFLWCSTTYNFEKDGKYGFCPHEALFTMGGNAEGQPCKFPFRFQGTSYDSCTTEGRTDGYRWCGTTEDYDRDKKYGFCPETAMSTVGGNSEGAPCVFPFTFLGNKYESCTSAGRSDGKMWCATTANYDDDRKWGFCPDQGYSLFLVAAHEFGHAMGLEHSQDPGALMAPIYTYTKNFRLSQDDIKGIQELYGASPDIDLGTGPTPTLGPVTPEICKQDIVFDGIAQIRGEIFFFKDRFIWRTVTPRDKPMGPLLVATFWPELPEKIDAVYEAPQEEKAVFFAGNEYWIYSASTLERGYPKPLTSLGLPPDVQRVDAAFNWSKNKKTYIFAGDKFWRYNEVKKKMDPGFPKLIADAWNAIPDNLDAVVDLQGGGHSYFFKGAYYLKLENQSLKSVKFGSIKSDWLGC
The species entered for experiment [5] is Homo sapiens. Nature of the experiment: Binding affinity against human serum protein. In kind it is functional. In a few lines:
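Binding to human serum proteins, reported as the mean percentage of compound bound across three determinations.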

The target in experiment [6] is Disintegrin and metalloproteinase domain-containing protein 17 (Sus scrofa, UniProt O77636).
Sequence of Disintegrin and metalloproteinase domain-containing protein 17 (O77636 whole entry, the tested form may be a part): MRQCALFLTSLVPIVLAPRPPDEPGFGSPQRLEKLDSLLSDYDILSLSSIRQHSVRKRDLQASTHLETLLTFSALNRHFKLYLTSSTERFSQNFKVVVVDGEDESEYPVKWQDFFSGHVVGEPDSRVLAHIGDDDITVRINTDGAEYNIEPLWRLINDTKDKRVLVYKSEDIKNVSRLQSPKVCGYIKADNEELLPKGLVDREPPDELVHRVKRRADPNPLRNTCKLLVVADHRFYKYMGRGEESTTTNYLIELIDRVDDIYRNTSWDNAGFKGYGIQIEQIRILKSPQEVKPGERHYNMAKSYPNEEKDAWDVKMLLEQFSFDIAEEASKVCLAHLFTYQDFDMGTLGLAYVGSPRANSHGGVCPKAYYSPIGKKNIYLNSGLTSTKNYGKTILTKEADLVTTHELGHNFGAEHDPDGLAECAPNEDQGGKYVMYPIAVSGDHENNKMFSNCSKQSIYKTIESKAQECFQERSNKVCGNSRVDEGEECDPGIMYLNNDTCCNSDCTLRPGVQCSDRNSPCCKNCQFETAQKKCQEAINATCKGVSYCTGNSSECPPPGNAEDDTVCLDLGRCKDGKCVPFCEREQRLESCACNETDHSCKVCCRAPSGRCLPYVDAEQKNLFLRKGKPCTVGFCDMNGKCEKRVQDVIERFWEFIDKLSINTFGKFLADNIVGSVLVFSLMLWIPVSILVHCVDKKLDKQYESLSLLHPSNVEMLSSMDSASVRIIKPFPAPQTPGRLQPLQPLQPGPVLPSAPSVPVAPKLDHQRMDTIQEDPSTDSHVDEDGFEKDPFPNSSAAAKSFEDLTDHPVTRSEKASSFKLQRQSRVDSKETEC
Experiment [7] concerns the target Stromelysin-1 (Homo sapiens, UniProt P08254). Kind of experiment: Inhibition of matrix metalloprotease-3.
The target in experiment [8] is Collagenase 3 (Homo sapiens, UniProt P45452). Kind of experiment: Inhibition of matrix metalloprotease-13.
For experiment [9], the target named is Stromelysin-2 (Homo sapiens, UniProt P09238). Kind of experiment: Inhibition of matrix metalloprotease-10.
Sequence of Stromelysin-2 (P09238 whole entry): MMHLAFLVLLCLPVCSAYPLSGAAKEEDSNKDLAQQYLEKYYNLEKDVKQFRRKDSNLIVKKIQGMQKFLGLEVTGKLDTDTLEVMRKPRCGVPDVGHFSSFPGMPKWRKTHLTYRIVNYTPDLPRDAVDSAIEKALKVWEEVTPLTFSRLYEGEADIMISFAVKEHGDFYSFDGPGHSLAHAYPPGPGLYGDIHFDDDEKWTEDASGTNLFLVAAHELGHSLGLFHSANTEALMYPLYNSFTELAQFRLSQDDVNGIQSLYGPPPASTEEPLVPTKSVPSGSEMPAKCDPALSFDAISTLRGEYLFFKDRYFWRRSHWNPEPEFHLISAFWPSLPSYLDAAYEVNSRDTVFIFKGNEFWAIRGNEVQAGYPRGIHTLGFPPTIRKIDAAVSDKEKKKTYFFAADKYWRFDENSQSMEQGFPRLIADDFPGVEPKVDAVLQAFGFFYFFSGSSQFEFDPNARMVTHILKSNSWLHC
The target of experiment [10] is Matrix metalloproteinase-16 (Homo sapiens, UniProt P51512). Kind of experiment: Inhibition of matrix metalloprotease-16.
Sequence of Matrix metalloproteinase-16 (P51512 whole entry): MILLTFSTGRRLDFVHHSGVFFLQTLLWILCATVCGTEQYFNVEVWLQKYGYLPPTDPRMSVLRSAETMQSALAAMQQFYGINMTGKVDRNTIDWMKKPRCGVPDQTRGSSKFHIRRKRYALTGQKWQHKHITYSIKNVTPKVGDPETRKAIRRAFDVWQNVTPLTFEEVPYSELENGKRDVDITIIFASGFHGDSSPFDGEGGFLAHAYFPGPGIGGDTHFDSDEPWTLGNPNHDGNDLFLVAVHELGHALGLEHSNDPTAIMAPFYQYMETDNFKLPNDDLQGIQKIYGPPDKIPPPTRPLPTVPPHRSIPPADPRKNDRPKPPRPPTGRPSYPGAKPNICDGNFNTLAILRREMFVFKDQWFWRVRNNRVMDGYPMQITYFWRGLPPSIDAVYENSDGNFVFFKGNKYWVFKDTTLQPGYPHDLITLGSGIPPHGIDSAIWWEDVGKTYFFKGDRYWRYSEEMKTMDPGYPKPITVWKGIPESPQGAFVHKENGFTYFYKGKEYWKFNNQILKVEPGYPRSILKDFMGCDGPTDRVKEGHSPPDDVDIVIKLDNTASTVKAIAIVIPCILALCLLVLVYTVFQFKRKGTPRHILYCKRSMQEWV
Experiment [11] addresses Neutrophil collagenase (Homo sapiens, UniProt P22894). Kind of experiment: Inhibition of matrix metalloprotease-8.
Experiment [12] has as its target T2, Matrilysin (Homo sapiens, UniProt P09237).
T2 sequence (P09237 whole entry): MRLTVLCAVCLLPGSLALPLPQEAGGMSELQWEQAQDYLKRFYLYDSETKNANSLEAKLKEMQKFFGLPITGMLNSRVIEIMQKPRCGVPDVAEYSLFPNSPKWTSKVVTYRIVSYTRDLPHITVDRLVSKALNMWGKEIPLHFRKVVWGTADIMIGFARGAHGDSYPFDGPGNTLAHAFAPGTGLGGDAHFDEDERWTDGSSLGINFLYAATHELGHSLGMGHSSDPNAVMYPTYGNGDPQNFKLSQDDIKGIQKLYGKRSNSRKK
Kind of experiment: Inhibition of matrix metalloprotease-7.

Experiment [13] deals with Matrix metalloproteinase-14 (Homo sapiens, UniProt P50281). Kind of experiment: Inhibition of matrix metalloprotease-14.
In experiment [14] the target is Matrix metalloproteinase-15 (Homo sapiens, UniProt P51511). Kind of experiment: Inhibition of matrix metalloprotease-15.
Sequence of Matrix metalloproteinase-15 (P51511 whole entry): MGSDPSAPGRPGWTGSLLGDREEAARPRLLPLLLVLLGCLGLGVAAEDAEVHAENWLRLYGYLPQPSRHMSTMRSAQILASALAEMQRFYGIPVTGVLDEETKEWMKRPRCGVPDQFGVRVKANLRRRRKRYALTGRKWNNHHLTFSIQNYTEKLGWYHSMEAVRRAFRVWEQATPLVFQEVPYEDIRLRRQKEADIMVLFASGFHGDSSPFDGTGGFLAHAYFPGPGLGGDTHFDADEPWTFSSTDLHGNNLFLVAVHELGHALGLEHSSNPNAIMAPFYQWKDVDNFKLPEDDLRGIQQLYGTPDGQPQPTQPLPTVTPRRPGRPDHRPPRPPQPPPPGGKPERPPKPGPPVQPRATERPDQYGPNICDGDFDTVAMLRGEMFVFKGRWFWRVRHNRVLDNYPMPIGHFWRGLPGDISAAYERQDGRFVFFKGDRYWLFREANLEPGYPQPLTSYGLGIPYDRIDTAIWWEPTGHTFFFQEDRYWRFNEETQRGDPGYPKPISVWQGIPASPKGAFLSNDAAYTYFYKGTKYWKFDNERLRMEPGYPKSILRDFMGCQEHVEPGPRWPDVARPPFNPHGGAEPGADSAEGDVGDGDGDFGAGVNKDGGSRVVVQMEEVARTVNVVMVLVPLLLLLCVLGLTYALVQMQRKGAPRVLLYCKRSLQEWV
The target of experiment [15] is Macrophage metalloelastase (Homo sapiens, UniProt P39900). Nature of the experiment: Inhibition of matrix metalloprotease-12.
Experiment [16] concerns the target T1, Interstitial collagenase. Kind of experiment: Inhibition of human matrix metalloprotease-1.

The structures appear in SMILES notation. Bounds are passed on as bounds.

Sequence of Neutrophil collagenase (P22894 whole entry): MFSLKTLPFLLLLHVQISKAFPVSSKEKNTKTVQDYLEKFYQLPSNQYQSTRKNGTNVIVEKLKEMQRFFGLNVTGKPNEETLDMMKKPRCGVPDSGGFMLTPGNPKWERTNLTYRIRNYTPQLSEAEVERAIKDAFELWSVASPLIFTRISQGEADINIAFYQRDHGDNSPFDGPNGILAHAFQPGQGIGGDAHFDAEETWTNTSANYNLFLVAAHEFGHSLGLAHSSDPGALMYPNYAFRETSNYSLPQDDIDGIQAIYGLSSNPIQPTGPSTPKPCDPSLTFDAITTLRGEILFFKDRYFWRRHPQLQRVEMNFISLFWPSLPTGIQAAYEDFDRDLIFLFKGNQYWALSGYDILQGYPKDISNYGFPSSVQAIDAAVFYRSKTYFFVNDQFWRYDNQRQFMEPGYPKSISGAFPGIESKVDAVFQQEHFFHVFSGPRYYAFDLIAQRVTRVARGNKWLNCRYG
Sequence of Matrix metalloproteinase-9 (P14780 whole entry): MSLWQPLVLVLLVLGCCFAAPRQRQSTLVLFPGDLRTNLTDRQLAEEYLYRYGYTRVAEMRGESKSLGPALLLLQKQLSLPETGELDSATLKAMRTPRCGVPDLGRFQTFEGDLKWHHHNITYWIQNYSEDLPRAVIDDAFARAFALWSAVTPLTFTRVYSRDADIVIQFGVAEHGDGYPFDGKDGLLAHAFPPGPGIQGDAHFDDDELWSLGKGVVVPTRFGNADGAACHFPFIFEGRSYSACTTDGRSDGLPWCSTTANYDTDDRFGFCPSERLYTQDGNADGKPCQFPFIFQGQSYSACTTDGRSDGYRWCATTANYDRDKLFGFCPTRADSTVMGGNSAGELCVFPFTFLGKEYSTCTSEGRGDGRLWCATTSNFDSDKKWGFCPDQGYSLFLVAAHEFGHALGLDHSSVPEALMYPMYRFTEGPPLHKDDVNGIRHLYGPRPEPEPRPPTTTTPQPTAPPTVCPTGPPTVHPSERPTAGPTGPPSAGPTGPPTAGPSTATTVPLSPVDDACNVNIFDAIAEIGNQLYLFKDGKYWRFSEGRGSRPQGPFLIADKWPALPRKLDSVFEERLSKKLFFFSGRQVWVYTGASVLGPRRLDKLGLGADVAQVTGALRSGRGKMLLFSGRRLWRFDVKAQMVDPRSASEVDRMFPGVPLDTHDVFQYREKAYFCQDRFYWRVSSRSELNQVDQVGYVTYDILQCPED
Sequence of Stromelysin-1 (P08254 whole entry): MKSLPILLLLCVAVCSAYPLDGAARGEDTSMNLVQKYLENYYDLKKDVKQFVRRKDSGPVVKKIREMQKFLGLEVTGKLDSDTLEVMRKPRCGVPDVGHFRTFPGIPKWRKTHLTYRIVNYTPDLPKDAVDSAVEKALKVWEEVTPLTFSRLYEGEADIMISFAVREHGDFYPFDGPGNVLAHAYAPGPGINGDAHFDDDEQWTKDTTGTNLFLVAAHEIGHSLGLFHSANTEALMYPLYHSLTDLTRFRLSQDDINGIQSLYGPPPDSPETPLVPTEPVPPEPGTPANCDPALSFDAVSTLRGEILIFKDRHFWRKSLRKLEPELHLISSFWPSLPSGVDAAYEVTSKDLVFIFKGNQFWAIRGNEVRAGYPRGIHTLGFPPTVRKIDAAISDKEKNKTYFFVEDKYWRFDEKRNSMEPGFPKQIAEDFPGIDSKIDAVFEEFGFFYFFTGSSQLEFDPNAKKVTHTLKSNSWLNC

Regarding `O=C1NCCCC[C@@H](C(=O)NCC(=O)N2CCNCC2)NC(=O)[C@H](Cc2ccc(-c3cccc(C(F)(F)F)c3)cc2)[C@@H](C(=O)NO)CCCO1`, the Ki in experiment [1] was greater than 2 µM; in experiment [3] it was 0.091 µM; in experiment [4], 0.011 µM; in experiment [6], 0.0037 µM. In [2], this compound came in with an IC50 of 0.12 µM. Further, in experiment [5], the Bound came to 29%.
Turning to `O=C1NCCCC[C@@H](C(=O)NCC(=O)N2CCNCC2)NC(=O)[C@H](Cc2ccc(-c3ccccc3C(F)(F)F)cc2)[C@@H](C(=O)NO)CCCO1`, the Ki was greater than 2 µM in experiment [1]; 0.582 µM in experiment [7]; 0.05 µM in experiment [8]; greater than 2 µM in experiment [9]; 1.79 µM in experiment [3]; 0.7 µM in [4]. Besides, the Ki is greater than 2 µM in [10]; 0.672 µM in experiment [11]; 0.177 µM in [12]; greater than 2 µM in experiment [13]; greater than 2 µM in experiment [14]; 0.0017 µM in experiment [6]. This compound came in with a Ki in [15] of 0.39 µM. The compound further registered an IC50 in experiment [2] of 0.06 µM. For the same compound, the Bound in experiment [5] was determined as 36%.
Consider `NC(=O)CNC(=O)[C@@H]1CCCCNC(=O)OCCC[C@H](C(=O)NO)[C@@H](Cc2ccc(-c3ccccc3C(F)(F)F)cc2)C(=O)N1`, for which the Ki in [1] is greater than 2 µM; in [7], greater than 2 µM; in [8], 0.442 µM; in experiment [9], greater than 2 µM; in experiment [3], greater than 2 µM; in experiment [4], 1.87 µM. Besides, the Ki in [10] was greater than 2 µM; in [11], 0.428 µM; in [12], 1.34 µM; in experiment [13], greater than 2 µM; in experiment [14] it was greater than 2 µM; in experiment [6], 0.0015 µM. The compound further registered a Ki in experiment [15] greater than 2 µM. The compound also registered an IC50 in experiment [2] of 0.18 µM.
Consider `O=C1NCCCC[C@@H](C(=O)NCC(=O)N2CCNCC2)NC(=O)[C@H](Cc2ccc(-c3cc(C(F)(F)F)cc(C(F)(F)F)c3)cc2)[C@@H](C(=O)NO)CCCO1`, for which the Ki in [1], in experiment [7], in experiment [8], in [9], in experiment [3] and in experiment [4] was greater than 2 µM throughout. Also, the Ki in experiment [10] is greater than 2 µM; in [11] it was 0.272 µM; in [12], greater than 2 µM; in experiment [13], greater than 2 µM; in experiment [14], greater than 2 µM; in experiment [6] it was 0.0046 µM. For the same compound, in [15], the affinity, expressed as Ki, was 0.035 µM. For the same compound, the IC50 in experiment [2] is 0.18 µM. The Bound in experiment [5] came out at 71%.
For the compound `O=C1NCCCC[C@@H](C(=O)NCC(=O)N2CCOCC2)NC(=O)[C@H](Cc2ccc(-c3c(F)cccc3F)cc2)[C@@H](C(=O)NO)CCCO1`, the Ki is greater than 2 µM in [16], 0.021 µM in [3], 0.00064 µM in [4] and 0.0063 µM in experiment [6]. The IC50 in experiment [2] was 3.7 µM. For the same compound, the Bound in experiment [5] came out at 25%.
`CS(=O)(=O)c1ccccc1-c1ccc(C[C@H]2C(=O)N[C@H](C(=O)NCC(=O)N3CCOCC3)CCCCNC(=O)OCCC[C@@H]2C(=O)NO)cc1`: the Ki was greater than 2 µM in experiment [1], greater than 2 µM in experiment [3], greater than 2 µM in experiment [4] and 0.0065 µM in [6]. Also, in experiment [2], the IC50 is 0.41 µM. Besides, the Bound in experiment [5] was found to be 5%.
In experiment [5], `CC(C)C[C@H]1C(=O)N[C@H](C(=O)NCC(=O)N2CCOCC2)CCCCNC(=O)OCCC[C@@H]1C(=O)NO` displayed a Bound of 1%.
Consider `CNC(=O)CNC(=O)[C@@H]1CCCCNC(=O)OCCC[C@H](C(=O)NO)[C@@H](Cc2ccc(-c3ccccc3C(F)(F)F)cc2)C(=O)N1`, for which the Ki in [1] is greater than 2 µM; in experiment [3] it was 1.17 µM; in experiment [4], 0.45 µM; in experiment [6], 0.0038 µM. In [2], this compound gave an IC50 of 0.38 µM. Besides, the Bound in [5] was found to be 33%.
As to `O=C1NCCCC[C@@H](C(=O)NCC(=O)N2CCOCC2)NC(=O)[C@H](Cc2ccc(-c3ccccc3C(F)(F)F)cc2)[C@@H](C(=O)NO)CCCO1`, the Ki in experiment [1] was greater than 2 µM; in experiment [7] it was greater than 2 µM; in experiment [8] it was 0.653 µM; in experiment [9], greater than 2 µM; in [3], greater than 2 µM; in experiment [4], greater than 2 µM. The Ki in experiment [10] was greater than 2 µM; in experiment [11] it was 0.126 µM; in [12] it was 0.834 µM; in experiment [13] it was greater than 2 µM; in experiment [14], greater than 2 µM; in [6] it was 0.0028 µM. The compound also gave a Ki in experiment [15] greater than 2 µM. In [2], this compound returned an IC50 of 0.07 µM. Besides, the Bound in experiment [5] was determined as 55%.
As for `O=C1NCCCC[C@@H](C(=O)NCC(=O)N2CCOCC2)NC(=O)[C@H](Cc2ccc(-c3cc(Cl)cc(Cl)c3)cc2)[C@@H](C(=O)NO)CCCO1`, the Ki in experiment [1] is greater than 2 µM; in [3], 0.183 µM; in [4] it was 0.05 µM; in experiment [6], 0.0028 µM. Further, in [2], the IC50 turned out to be 0.227 µM. In experiment [5], the Bound came to 83%.

By Ki is commonly meant the equilibrium dissociation constant of an inhibitor or competing ligand from its target. For orientation: IC50 means the concentration that gives 50% inhibition. The low end stands for higher potency, the high end for lower potency.

The record behind these values is ChEMBL document CHEMBL1134694, “Discovery of macrocyclic hydroxamic acids containing biphenylmethyl derivatives at P1', a series of selective TNF-alpha converting enzyme inhibitors with potent cellular activity in the inhibition of TNF-alpha release” (J Med Chem, 2001).
